Assay results taken from ChEMBL document CHEMBL4312029, “Structure-activity relationship studies and in vitro and in vivo anticancer activity of novel 3-aroyl-1,4-diarylpyrroles against solid tumors and hematological malignancies” (Eur J Med Chem, 2020).

How the values were obtained:
[1] = biological target: Tubulin; assay: Inhibition of tubulin polymerization (unknown origin) incubated for 15 mins followed by GTP addition and measured for 20 mins by spectrophotometry; assay type: protein-complex assay, Homo sapiens
How it was run: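 Tubulin assembly assay with tubulin at 10 µM. IC50 for inhibition of polymerization; run in duplicate or triplicate.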

[2] = test system: MCF7; assay: Cytotoxicity against human MCF7 cells assessed as reduction in cell growth incubated for 96 hrs by MTT assay; assay type: functional, cell-based; settings: MCF7, 96 h
How it was run: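 Growth inhibition of human breast carcinoma cells, reported as IC50; run in duplicate or triplicate.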

[3] = biological target: Tubulin (Homo sapiens) (UniProt P68371+Q9H4B7+P0DPH7+P68366+Q13509+Q71U36+P04350+Q3ZCM7+P07437+P68363+Q9BQE3+Q6PEY2+Q13885+Q9BVA1+Q9BUF5); assay: Inhibition of [3H]colchicine binding to tubulin (unknown origin) at 5 uM incubated for 10 mins by DEAE-cellulose filter method relative to control; assay type: protein-complex assay

| IC50 [1] | inhibition [3] | Structure (SMILES) | IC50 [2] |
| --- | --- | --- | --- |
| 660 nM | 68% | COc1cc(C(=O)c2cn(-c3ccc(F)cc3)cc2-c2ccccc2F)cc(OC)c1OC | 39 nM |
| 480 nM | 70% | COc1cc(C(=O)c2cn(-c3ccc(C)cc3)cc2-c2ccccc2Cl)cc(OC)c1OC | 180 nM |
| > 20000 nM | 0% | COc1cc(C(=O)c2cn(-c3ccc(F)cc3)cc2-c2ccc([N+](=O)[O-])cc2)cc(OC)c1OC | 240 nM |
| 1700 nM | 32% | COc1cc(C(=O)c2cn(-c3cccc(N)c3)cc2-c2cccc([N+](=O)[O-])c2)cc(OC)c1OC | 510 nM |
| 630 nM | 79% | COc1cc(C(=O)c2cn(-c3cccc(N)c3)cc2-c2ccccc2Cl)cc(OC)c1OC | 40 nM |
| 880 nM | 70% | COc1cc(C(=O)c2cn(-c3cccc(N)c3)cc2-c2cccc(N)c2)cc(OC)c1OC | 60 nM |
| 770 nM | 14% | COc1cc(C(=O)c2cn(-c3ccccc3)cc2-c2ccc(Br)cc2)cc(OC)c1OC | 340 nM |
| > 20000 nM | 6.5% | COc1cc(C(=O)c2cn(-c3cc(OC)c(OC)c(OC)c3)cc2-c2ccccc2)cc(OC)c1OC | > 5000 nM |
| > 20000 nM |  | COc1cc(C(=O)c2cn(-c3ccccc3)cc2/C=C/c2ccccc2)cc(OC)c1OC | 2200 nM |
| 710 nM | 36% | COc1cc(C(=O)c2cn(-c3ccc(C)cc3)cc2-c2cccc([N+](=O)[O-])c2)cc(OC)c1OC | 210 nM |
| 410 nM | 68% | COc1cc(C(=O)c2cn(-c3ccc(F)cc3)cc2-c2cccc(N)c2)cc(OC)c1OC | 53 nM |
| 790 nM | 57% | COc1cc(C(=O)c2cn(-c3cccc(C)c3)cc2-c2ccccc2F)cc(OC)c1OC | 190 nM |
| 510 nM | 65% | COc1cc(C(=O)c2cn(-c3ccc(F)cc3)cc2-c2ccccc2Cl)cc(OC)c1OC | 83 nM |
| > 20000 nM | 4.2% | COc1cc(C(=O)c2cn(-c3cccc(C)c3)cc2-c2cccc([N+](=O)[O-])c2)cc(OC)c1OC | 880 nM |
| > 20000 nM |  | COc1cc(C(=O)c2cn(-c3ccccc3)cc2-c2cccc(Br)c2)cc(OC)c1OC | 950 nM |
| 910 nM | 64% | COc1cc(C(=O)c2cn(-c3cccc(C)c3)cc2-c2cccc(N)c2)cc(OC)c1OC | 130 nM |
| > 20000 nM |  | COc1cc(C(=O)c2cn(-c3ccccc3[N+](=O)[O-])cc2-c2ccccc2)cc(OC)c1OC | 5000 nM |

Further lines, the compound ahead of its results:

| Structure (SMILES) | IC50 [1] | inhibition [3] | IC50 [2] |
| --- | --- | --- | --- |
| COc1ccccc1-n1cc(C(=O)c2cc(OC)c(OC)c(OC)c2)c(-c2ccccc2)c1 | 1300 nM | 22% | 150 nM |
| COc1cc(C(=O)c2cn(-c3ccccc3Cl)cc2-c2ccccc2)cc(OC)c1OC | > 20000 nM |  | 1800 nM |
| COc1cc(C(=O)c2cn(-c3cccc(Br)c3)cc2-c2ccccc2)cc(OC)c1OC | 1900 nM | 23% | 78 nM |
| COc1cc(C(=O)c2cn(-c3ccccc3)cc2-c2ccccc2[N+](=O)[O-])cc(OC)c1OC | 730 nM | 61% | 49 nM |
| COc1cc(C(=O)c2cn(-c3ccccc3)cc2-c2ccccc2Br)cc(OC)c1OC | 670 nM | 39% | 190 nM |
| COc1ccccc1-c1cn(-c2ccccc2)cc1C(=O)c1cc(OC)c(OC)c(OC)c1 | 550 nM | 31% | 190 nM |
| COc1cc(C(=O)c2cn(-c3cccc(C)c3)cc2-c2ccc(N)cc2)cc(OC)c1OC | 330 nM | 88% | 18 nM |
| COc1cc(C(=O)c2cn(-c3ccc(C)cc3)cc2-c2cccc(N)c2)cc(OC)c1OC | 420 nM | 88% | 53 nM |
| COc1cc(C(=O)c2cn(-c3cccc(Cl)c3)cc2-c2ccccc2)cc(OC)c1OC | 2100 nM | 37% | 150 nM |
| COc1cc(C(=O)c2cn(-c3ccc(C)cc3)cc2-c2ccc([N+](=O)[O-])cc2)cc(OC)c1OC | 650 nM | 34% | 200 nM |
| COc1ccc(-n2cc(C(=O)c3cc(OC)c(OC)c(OC)c3)c(-c3ccccc3)c2)cc1 | 960 nM | 27% | 120 nM |
| COc1cc(C(=O)c2cn(-c3ccccc3)cc2-c2ccc([N+](=O)[O-])cc2)cc(OC)c1OC | > 20000 nM |  | 590 nM |
| COc1cc(C(=O)c2cn(-c3ccc(N)cc3)cc2-c2cccc([N+](=O)[O-])c2)cc(OC)c1OC | 3800 nM | 18% | 260 nM |
| COc1cccc(-c2cn(-c3ccccc3)cc2C(=O)c2cc(OC)c(OC)c(OC)c2)c1 | 450 nM | 27% | 180 nM |
| COc1cc(C(=O)c2cn(-c3ccc(N)cc3)cc2-c2ccccc2Cl)cc(OC)c1OC | 710 nM | 65% | 83 nM |
| COc1cc(C(=O)c2cn(-c3cccc(C)c3)cc2-c2ccccc2[N+](=O)[O-])cc(OC)c1OC | 1200 nM | 41% | 220 nM |
| COc1cc(C(=O)c2cn(-c3ccc(C)cc3)cc2-c2ccccc2[N+](=O)[O-])cc(OC)c1OC | 610 nM | 71% | 65 nM |
| COc1ccc(-c2cn(-c3ccccc3)cc2C(=O)c2cc(OC)c(OC)c(OC)c2)cc1 | 480 nM | 42% | 70 nM |
| COc1cc(C(=O)c2cn(-c3ccc(N)cc3)cc2-c2ccc([N+](=O)[O-])cc2)cc(OC)c1OC | 1800 nM | 23% | 260 nM |
| COc1cc(C(=O)c2cn(-c3cccc([N+](=O)[O-])c3)cc2-c2ccccc2)cc(OC)c1OC | > 20000 nM | 12% | 550 nM |
| COc1cc(C(=O)c2cn(-c3ccc(N)cc3)cc2-c2ccccc2)cc(OC)c1OC | 1600 nM | 67% | 35 nM |
| COc1cc(C(=O)c2cn(-c3cccc(N)c3)cc2-c2ccc([N+](=O)[O-])cc2)cc(OC)c1OC | 780 nM | 41% | 110 nM |
| COc1cc(C(=O)c2cn(-c3ccc(C)cc3)cc2-c2ccccc2F)cc(OC)c1OC | 780 nM | 80% | 44 nM |
| COc1cc(C(=O)c2cn(-c3ccccc3N)cc2-c2ccccc2)cc(OC)c1OC | > 20000 nM |  | 3800 nM |
| COc1cc(C(=O)c2cn(-c3ccccc3)cc2-c2ccc(N)cc2)cc(OC)c1OC | 1200 nM |  | 9 nM |
| COc1ccc(Br)cc1-c1cn(-c2ccccc2)cc1C(=O)c1cc(OC)c(OC)c(OC)c1 | > 20000 nM |  | 2200 nM |
| COc1cc(C(=O)c2cn(-c3ccccc3)cc2-c2ccccc2C)cc(OC)c1OC | 790 nM | 18% | 190 nM |
| COc1cc(C(=O)c2cn(-c3ccc(C)cc3)cc2-c2ccc(N)cc2)cc(OC)c1OC | 360 nM | 95% | 6 nM |
| COc1cc(C(=O)c2cn(-c3ccccc3C)cc2-c2ccccc2)cc(OC)c1OC | > 20000 nM |  | 2200 nM |
